These results are taken from ChEMBL document CHEMBL3272084, “Adamantane and protoadamantanealkanamines as potential anti-Parkinson agents” (J Med Chem, 1976).

For series [1], the system named is Mus musculus. Description: Antidepressant activity in CFW mouse assessed as reversal of reserpine-induced hypothermia by measuring temperature index at 0.09 mmol/kg, sc measured every 30 mins up to 1.5 hrs. Format: functional. In short, it runs like this:
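Groups of five CFW mice received reserpine 4 mg/kg sc. After 2.5 h, rectal temperature was taken. The temperature index (TI) is the sum of the group's mean changes from its mean initial temperature at 30, 60 and 90 min. Scoring: 0 = no effect, 1 = TI 5–10, 2 = TI >10. A run was repeated if the reserpine control TI fell outside −5 to −15.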

Series [2] in a line: Acute toxicity in ip dosed albino CFW mouse assessed as mortality measured over 48 hrs. Format: organism-based. As to conditions: albino CFW, in vivo.
The nature of series [3]: Acute toxicity in po dosed albino CFW mouse assessed as mortality measured over 48 hrs. Format: organism-based. As to conditions: albino CFW, in vivo.
For series [4], the system named is Mus musculus. The experiment in a line: Antidepressant activity in CFW mouse assessed as reversal of reserpine-induced hypothermia by measuring temperature index at 0.05 mmol/kg, sc measured every 30 mins up to 1.5 hrs. Type of series: functional, organism-based.
For series [5], the system named is Mus musculus. The experiment in a line: Antiparkinsonian activity in CFW mouse assessed as reversal of reserpine-induced catalepsy at 0.05 mmol/kg, sc measured every 30 mins up to 1.5 hrs. Format: functional, organism-based.
Series [6] relates to Mus musculus. The experiment in a line: Antiparkinsonian activity in CFW mouse assessed as reversal of reserpine-induced catalepsy at 0.07 mmol/kg, sc measured every 30 mins up to 1.5 hrs. Format: functional, organism-based. The method, boiled down: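 Groups of five CFW mice were given reserpine 4 mg/kg sc, and catalepsy was assessed 2.5 h later. Reversal was scored 0–5: 0 no effect, 1 marginal, 2 significant, 3 marked, 4 approaching complete, 5 complete reversal.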

The test system of series [7] is Rattus norvegicus. Description: Antiparkinsonian activity in Wistar rat assessed as reversal of reserpine-induced catalepsy at 0.14 mmol/kg, po measured every 30 mins up to 1.5 hrs. Type of series: functional, organism-based.
The test system of series [8] is Mus musculus. Description: Antidepressant activity in CFW mouse assessed as reversal of reserpine-induced hypothermia by measuring temperature index at 0.07 mmol/kg, sc measured every 30 mins up to 1.5 hrs. Format: functional.
Series [9] relates to Mus musculus. Description: Antidepressant activity in CFW mouse assessed as reversal of reserpine-induced hypothermia by measuring temperature index at 0.16 mmol/kg, sc measured every 30 mins up to 1.5 hrs. Format: functional.
For series [10], the system named is Mus musculus. Description: Antiparkinsonian activity in CFW mouse assessed as reversal of reserpine-induced catalepsy at 0.16 mmol/kg, sc measured every 30 mins up to 1.5 hrs. Format: functional, organism-based.
Series [11] deals with Rattus norvegicus. Description: Antiparkinsonian activity in Wistar rat assessed as reversal of reserpine-induced catalepsy at 0.11 mmol/kg, po measured every 30 mins up to 1.5 hrs. Format: functional, organism-based.
Series [12] relates to Mus musculus. Description: Antiparkinsonian activity in CFW mouse assessed as reversal of reserpine-induced catalepsy at 0.08 mmol/kg, sc measured every 30 mins up to 1.5 hrs. Format: functional, organism-based.
Series [13] deals with Mus musculus. Description: Antidepressant activity in CFW mouse assessed as reversal of reserpine-induced hypothermia by measuring temperature index at 0.04 mmol/kg, sc measured every 30 mins up to 1.5 hrs. Format: functional.
For series [14], the system named is Mus musculus. The experiment in a line: Antidepressant activity in CFW mouse assessed as reversal of reserpine-induced hypothermia by measuring temperature index at 0.11 mmol/kg, sc measured every 30 mins up to 1.5 hrs. Type of series: functional, organism-based.
Series [15] has as its system Mus musculus. Description: Antiparkinsonian activity in CFW mouse assessed as reversal of reserpine-induced catalepsy at 0.11 mmol/kg, sc measured every 30 mins up to 1.5 hrs. Format: functional, organism-based.
Series [16] deals with Mus musculus. Description: Antiparkinsonian activity in CFW mouse assessed as reversal of reserpine-induced catalepsy at 0.15 mmol/kg, sc measured every 30 mins up to 1.5 hrs. Type of series: functional, organism-based.
The subject of series [17] is Mus musculus. Description: Antidepressant activity in CFW mouse assessed as reversal of reserpine-induced hypothermia by measuring temperature index at 0.15 mmol/kg, sc measured every 30 mins up to 1.5 hrs. Format: functional.
Series [18] has as its system Mus musculus. The experiment in a line: Antidepressant activity in CFW mouse assessed as reversal of reserpine-induced hypothermia by measuring temperature index at 0.20 mmol/kg, sc measured every 30 mins up to 1.5 hrs. Type of series: functional, organism-based.
Series [19] has as its system Mus musculus. The experiment in a line: Antiparkinsonian activity in CFW mouse assessed as reversal of reserpine-induced catalepsy at 0.20 mmol/kg, sc measured every 30 mins up to 1.5 hrs. Type of series: functional, organism-based.
The subject of series [20] is Rattus norvegicus. Description: Antiparkinsonian activity in Wistar rat assessed as reversal of reserpine-induced catalepsy at 0.15 mmol/kg, po measured every 30 mins up to 1.5 hrs. Format: functional, organism-based.
Series [21] concerns Mus musculus. The experiment in a line: Antidepressant activity in CFW mouse assessed as reversal of reserpine-induced hypothermia by measuring temperature index at 0.14 mmol/kg, sc measured every 30 mins up to 1.5 hrs. Format: functional.
For series [22], the system named is Mus musculus. Description: Antiparkinsonian activity in CFW mouse assessed as reversal of reserpine-induced catalepsy at 0.14 mmol/kg, sc measured every 30 mins up to 1.5 hrs. Format: functional, organism-based.

By LD50 is commonly meant the dose at which mortality reaches 50%.

The source made the active and inactive calls. The rule behind the calls is not given here.

Regarding `Cl.c1ccc(CCNC2CC3CC4CC(C3)C2C4)cc1` (stereo in doubt; 12), the Activity in the series on Mus musculus [1] is 5. For the same molecule, the results for the LD50 at 48 h in [2] and in series [3] were 300 µmol/kg and 1000 µmol/kg, respectively.

For the molecule `O=C(O)/C=C\C(=O)O.c1ccc(CNCC2CC3CC4CC(C3)C2C4)cc1` (centres undefined), the outcome in the series on Mus musculus [4] and in the series with Mus musculus [5] was inactive. The LD50 at 48 h in [2] came to 200 µmol/kg; in series [3], 500 µmol/kg.

Take `CNCC12CC3CC(CC(C3)C1c1ccccc1)C2.Cl` (centres undefined): the result with Mus musculus [6] and in the series with Rattus norvegicus [7] was inactive. Moreover, the Activity in the series with Mus musculus [8] was 5.

Turning to `Cl.Clc1ccc(CNC2CC3CC4CC(C3)C2C4)cc1` (centres undefined), in the series with Mus musculus [9], the Activity was found to be 5. For the same molecule, the LD50 at 48 h in series [2] worked out at 600 µmol/kg; in [3], 1900 µmol/kg. Moreover, the outcome in the series on Mus musculus [10] was inactive.

With `CNCCC12CC3CC(CC(C3)C1Br)C2.O=C(O)/C=C\C(=O)O` (centres undefined), in the series with Rattus norvegicus [11], the result was Active. In addition, the 50% lethal dose (LD50) at 48 h in series [2] was 400 µmol/kg; in [3], 1600 µmol/kg. For the same molecule, the outcome in the series with Mus musculus [12] was inactive. In the series with Mus musculus [13], the Activity came to 5.

For the molecule `Cl.OCCNC1CC2CC3CC(C2)C1C3` (centres undefined), the outcome in the series on Mus musculus [14] and in the series on Mus musculus [15] was inactive. Moreover, the LD50 at 48 h in series [2] amounted to 600 µmol/kg; in series [3] it was 2600 µmol/kg.

Turning to `CN1CCN(CC23CC4CC(CC(C4)C2O)C3)CC1.Cl` (centres undefined), the outcome in the series on Mus musculus [16] was inactive. In addition, in the series with Mus musculus [17], the Activity was found to be 5. The 50% lethal dose (LD50) at 48 h came out at 900 µmol/kg in series [2] and 1200 µmol/kg in series [3].

Take `CNC1CC2CC3CC(C2)C1C3.Cl` (centres undefined): the result in the series with Mus musculus [18] was inactive. In addition, the result in the series on Mus musculus [19] was Active. For the same molecule, the 50% lethal dose (LD50) at 48 h was determined as 700 µmol/kg in [2] and 2000 µmol/kg in [3].

Turning to `CNCCC12CC3CC(CC(C3)C1Cl)C2.Cl` (centres undefined), the outcome with Rattus norvegicus [20] and in the series with Mus musculus [16] was Active. In addition, the LD50 at 48 h in series [2] is 600 µmol/kg; in series [3], 1500 µmol/kg. Further, in the series with Mus musculus [13], the Activity was over 10.

For `CNCC1CC2CC3CC(C2)C1C3.O=C(O)/C=C\C(=O)O` (centres undefined), the LD50 at 48 h amounted to 500 µmol/kg in series [2] and 1000 µmol/kg in [3]. The Activity with Mus musculus [21] is recorded as 5. The outcome in the series on Mus musculus [22] was inactive.

Consider `CN1CCN(CC2(O)CC3CC4CC(C3)C2C4)CC1.Cl` (centres undefined), for which, in the series with Mus musculus [16], the result was inactive. The LD50 at 48 h in [2] came out at 900 µmol/kg; in series [3] it was 2400 µmol/kg. Besides, the Activity in the series on Mus musculus [8] is 5.
